Laboratory results: ChEMBL document CHEMBL2396584, “Semisynthesis, cytotoxicity, antiviral activity, and drug interaction liability of 7-O-methylated analogues of flavonolignans from milk thistle” (Bioorg Med Chem, 2013)
pIC50: −log10 of the molar value. Calls of active or inactive are those of the source. The calls are words filed in the database; no cut-off is given here.

How the values were obtained:
[1] = Inhibition of UGT in human liver microsomes using 4-methylumbelliferone as substrate after 10 mins by fluorescence analysis; assay type: ADME, Microsome
How it was run: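 Pooled human liver microsomes (0.4 mg/mL) were incubated with 4-MU (100 μM), compound at 10 or 100 μM, 0.05% BSA, and 0.1 M Tris–HCl pH 7.5 with 5 mM MgCl2. The reaction was started with UDPGA (4 mM), and 4-MU depletion was followed by fluorescence over 10 min. Vehicle was 0.2% MeOH and diclofenac (400 μM) was the positive control. Data are means ± SD of triplicate incubations.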

[2] = Cytotoxicity against human Huh7.5.1 cells after 72 hrs; assay type: functional, cell-based; conditions: Huh-7, 72 h
How it was run: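 Huh7.5.1 hepatoma cells were seeded at 10,000 per well and incubated overnight. They were then exposed to nine concentrations from 0 to 62.5 μM. Viability was read after 72 h with an ATPlite assay. Each point was run in three replicates, and IC50 was derived by linear regression.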

Hepatitis C virus [3] = assay: Antiviral activity against HCV JFH-1 infected in human Huh7.5.1 cells assessed as viral core protein expression at 0.8 to 8 uM after 72 hrs by Western blot analysis; assay type: functional, organism-based; conditions: Hepacivirus hominis, Huh-7
Hepatitis C virus [4] = assay: Antiviral activity against HCV JFH-1 infected in human Huh7.5.1 cells assessed as viral core protein expression at 1.6 to 16.1 uM after 72 hrs by Western blot analysis; assay type: functional, organism-based; conditions: Hepacivirus hominis, Huh-7
Hepatitis C virus [5] = assay: Antiviral activity against HCV JFH-1 infected in human Huh7.5.1 cells assessed as viral core protein expression at 12.4 to 124.2 uM after 72 hrs by Western blot analysis; assay type: functional, organism-based; conditions: Hepacivirus hominis, Huh-7
Hepatitis C virus [6] = assay: Antiviral activity against HCV JFH-1 infected in human Huh7.5.1 cells assessed as viral core protein expression at 6.2 to 62.1 uM after 72 hrs by Western blot analysis; assay type: functional, organism-based; conditions: Hepacivirus hominis, Huh-7
Cytochrome P450 2C9 = Cytochrome P450 2C9 (Homo sapiens, UniProt P11712); assay: Inhibition of CYP2C9 in human liver microsomes using (S)-warfarin as substrate after 30 mins; assay type: ADME, Microsome; conditions: 0.5 h
Sequence of Cytochrome P450 2C9 (P11712 whole entry): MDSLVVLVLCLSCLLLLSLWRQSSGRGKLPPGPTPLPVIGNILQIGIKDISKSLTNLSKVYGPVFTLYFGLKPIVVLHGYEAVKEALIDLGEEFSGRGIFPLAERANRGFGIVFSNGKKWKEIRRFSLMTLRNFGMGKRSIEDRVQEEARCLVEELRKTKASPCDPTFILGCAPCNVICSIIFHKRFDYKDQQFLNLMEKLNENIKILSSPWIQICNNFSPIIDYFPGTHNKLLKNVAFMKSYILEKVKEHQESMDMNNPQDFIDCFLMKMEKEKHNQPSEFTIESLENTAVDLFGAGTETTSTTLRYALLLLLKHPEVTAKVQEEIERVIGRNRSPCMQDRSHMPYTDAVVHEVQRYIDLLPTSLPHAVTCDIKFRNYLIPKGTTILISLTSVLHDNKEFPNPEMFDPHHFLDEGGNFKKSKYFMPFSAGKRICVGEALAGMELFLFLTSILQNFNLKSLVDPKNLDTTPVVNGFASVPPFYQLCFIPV

Hepatitis C virus [7] = assay: Antiviral activity against HCV JFH-1 infected in human Huh7.5.1 cells assessed as viral core protein expression at 6 to 60.3 uM after 72 hrs by Western blot analysis; assay type: functional, organism-based; conditions: Hepacivirus hominis, Huh-7

Row | SMILES | inhibition (INH) [1] | pIC50 [2] | further results
1 | O=C(O)Cc1ccccc1Nc1c(Cl)cccc1Cl [DICLOFENAC] | 56% |  | 
2 | COc1cc(O)c2c(c1)O[C@H](c1ccc3c(c1)O[C@H](CO)[C@@H](c1ccc(O)c(OC)c1)O3)[C@@H](O)C2=O |  | 4.88 | Activity (Hepatitis C virus [3]): Active
3 | COc1cc(O)c2c(c1)O[C@H](c1ccc3c(c1)O[C@@H](CO)[C@H](c1ccc(O)c(OC)c1)O3)[C@@H](O)C2=O |  | 4.74 | Activity (Hepatitis C virus [4]): Active
4 | COc1cc(O)c2c(c1)O[C@H](c1ccc(O)c3c1[C@@H](CO)[C@H](c1ccc(O)c(OC)c1)O3)[C@@H](O)C2=O |  | 4.56 | Activity (Hepatitis C virus [5]): Active
5 | COc1cc([C@@H]2Oc3c(O)ccc([C@H]4Oc5cc(O)cc(O)c5C(=O)[C@@H]4O)c3[C@H]2CO)ccc1O [ISOSILYCHRISTIN] |  | < 3.89 | Activity (Hepatitis C virus [5]): inactive
6 | COc1cc([C@@H]2Oc3ccc([C@H]4Oc5cc(O)cc(O)c5C(=O)[C@@H]4O)cc3O[C@H]2CO)ccc1O [ISOSILYBIN B] |  | 4.57 | Activity (Hepatitis C virus [4]): Active
7 | COc1cc([C@H]2Oc3ccc([C@H]4Oc5cc(O)cc(O)c5C(=O)[C@@H]4O)cc3O[C@@H]2CO)ccc1O [ISOSILYBIN A] |  | 4.10 | Activity (Hepatitis C virus [6]): Active; inhibition (INH) (Cytochrome P450 2C9): Not Active
8 | Oc1ccc(/C=C/c2cc(O)cc(O)c2)cc1 [RESVERATROL] |  | 4.97 | 
9 | COc1cc(C2Oc3c(O)cc([C@H]4Oc5cc(O)cc(O)c5C(=O)[C@@H]4O)cc3C2CO)ccc1O (some centres not stated) [SILICRISTIN] |  | < 3.89 | Activity (Hepatitis C virus [5]): inactive
10 | COc1cc(O)c2c(c1)O[C@H](c1cc(O)c3c(c1)[C@@H](CO)[C@H](c1ccc(O)c(OC)c1)O3)[C@@H](O)C2=O |  | 4.18 | Activity (Hepatitis C virus [7]): Active

Now from value to compound, other results behind:

Row | inhibition (INH) [1] | SMILES | pIC50 [2] | further results
11 | Active | COc1cc(O)c2c(c1)O[C@H](c1ccc3c(c1)O[C@@H](c1ccc(O)c(OC)c1)[C@H](CO)O3)[C@@H](O)C2=O | 4.90 | Activity (Hepatitis C virus [3]): Active
12 | Active | COc1cc([C@@H]2Oc3cc([C@H]4Oc5cc(O)cc(O)c5C(=O)[C@@H]4O)ccc3O[C@H]2CO)ccc1O [SILYBIN B] | 4.16 | Activity (Hepatitis C virus [6]): Active
13 | Active | COc1cc(O)c2c(c1)O[C@H](c1ccc3c(c1)O[C@H](c1ccc(O)c(OC)c1)[C@@H](CO)O3)[C@@H](O)C2=O | 5.02 | Activity (Hepatitis C virus [3]): Active
14 | Active | COc1cc([C@H]2Oc3cc([C@H]4Oc5cc(O)cc(O)c5C(=O)[C@@H]4O)ccc3O[C@@H]2CO)ccc1O [SILYBIN A] | 4.10 | Activity (Hepatitis C virus [6]): Active
15 | Active | COc1cc(O)c2c(c1)O[C@H](C1=C[C@H]3C(=O)[C@]4(O)OC[C@H]([C@H]3c3ccc(O)c(OC)c3)[C@H]14)[C@@H](O)C2=O | 5.03 | Activity (Hepatitis C virus [3]): Active
16 | Active | COc1cc([C@@H]2[C@H]3CO[C@@]4(O)C(=O)[C@@H]2C=C([C@H]2Oc5cc(O)cc(O)c5C(=O)[C@@H]2O)[C@@H]34)ccc1O [SILIDIANIN] | < 3.89 | Activity (Hepatitis C virus [5]): inactive
